Measured values from ChEMBL document CHEMBL3425464, “HM30181 Derivatives as Novel Potent and Selective Inhibitors of the Breast Cancer Resistance Protein (BCRP/ABCG2)” (J Med Chem, 2015).

Biological target: T1, Broad substrate specificity ATP-binding cassette transporter ABCG2 (Homo sapiens, UniProt Q9UNQ0)
T1 sequence (Q9UNQ0 whole entry): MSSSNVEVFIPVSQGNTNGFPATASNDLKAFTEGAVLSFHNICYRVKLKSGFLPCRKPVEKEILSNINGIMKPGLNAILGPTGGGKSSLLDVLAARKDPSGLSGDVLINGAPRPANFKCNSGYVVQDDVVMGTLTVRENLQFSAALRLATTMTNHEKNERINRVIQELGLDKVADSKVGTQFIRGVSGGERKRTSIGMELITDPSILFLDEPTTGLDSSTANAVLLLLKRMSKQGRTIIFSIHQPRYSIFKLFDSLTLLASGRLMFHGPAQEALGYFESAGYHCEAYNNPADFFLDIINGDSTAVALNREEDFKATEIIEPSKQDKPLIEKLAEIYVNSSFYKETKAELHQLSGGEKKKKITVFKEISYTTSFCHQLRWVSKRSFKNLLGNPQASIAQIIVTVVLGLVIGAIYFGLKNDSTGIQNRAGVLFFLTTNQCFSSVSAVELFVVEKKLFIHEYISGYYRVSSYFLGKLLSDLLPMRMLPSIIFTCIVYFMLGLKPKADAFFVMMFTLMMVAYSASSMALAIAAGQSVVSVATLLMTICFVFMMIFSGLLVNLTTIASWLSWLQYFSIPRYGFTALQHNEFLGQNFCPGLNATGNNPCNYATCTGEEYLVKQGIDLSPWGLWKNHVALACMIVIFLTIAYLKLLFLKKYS
Experiment: Inhibition of GFP-tagged human BCRP expressed in MDCK2 cells pre-incubated for 30 mins followed by Hoechst 33342 addition and further incubated for 120 mins by Hoechst 33342 accumulation assay
Format: cell-based, MDCK-II
Conditions: not given; call rule not given here
Summary of the method: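 MDCK II cells stably carrying human BCRP cDNA C-terminally fused to GFP are washed in KHB, pH 7.4. About 30,000 cells/well are preincubated 30 min at 37 °C with compound up to 10 μM (DMSO ≤0.1%, methanol ≤5% for poorly soluble compounds). Hoechst 33342 is added from a 10 μM solution, and fluorescence (ex 355/em 460) is read every 60 s for 120 min. The steady-state mean (100–109 min) is fitted to a four-parameter logistic curve.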
For `CCCc1ccc(-n2nnc(-c3ccccc3NC(=O)c3ccc(OC)cc3)n2)cc1`, the IC50 was 64.2 nM.
Work on `COc1ccc(-n2nnc(-c3ccccc3NC(=O)c3ccc(C(F)(F)F)cc3)n2)cc1` yielded an IC50 of 106 nM.
Work on `COc1ccc(-n2nnc(-c3ccccc3NC(=O)c3ccc([N+](=O)[O-])cc3)n2)cc1` yielded an IC50 of 118 nM.
With `COc1ccc(C(=O)Nc2ccccc2-c2nnn(-c3ccc(C(F)(F)F)cc3)n2)cc1` the IC50 was 73 nM.
`COc1cccc(-n2nnc(-c3ccccc3NC(=O)c3ccc([N+](=O)[O-])cc3)n2)c1` showed an IC50 of 78.9 nM.

Tested on: not listed separately
Experiment: Solubility in water
Format: physicochemical
Conditions: buffer
With `CCCc1ccc(-n2nnc(-c3ccccc3NC(=O)c3ccc(OC)cc3)n2)cc1` the solubility was “Insoluble”.
For `COc1ccc(-n2nnc(-c3ccccc3NC(=O)c3ccc(C(F)(F)F)cc3)n2)cc1`, the solubility was “Insoluble”.
In the case of `COc1ccc(-n2nnc(-c3ccccc3NC(=O)c3ccc([N+](=O)[O-])cc3)n2)cc1`, the solubility is reported as “Insoluble”.
In the case of `COc1ccc(C(=O)Nc2ccccc2-c2nnn(-c3ccc(C(F)(F)F)cc3)n2)cc1`, the solubility is reported as “Insoluble”.
In the case of `COc1cccc(-n2nnc(-c3ccccc3NC(=O)c3ccc([N+](=O)[O-])cc3)n2)c1`, the solubility is reported as “Insoluble”.

Tested on: not listed separately
Experiment: Solubility in DMSO
Format: physicochemical
Conditions: not given
For `CCCc1ccc(-n2nnc(-c3ccccc3NC(=O)c3ccc(OC)cc3)n2)cc1`, the solubility was greater than 10 mM.
Molecule `COc1ccc(-n2nnc(-c3ccccc3NC(=O)c3ccc(C(F)(F)F)cc3)n2)cc1` has a solubility greater than 10 mM.
In the case of `COc1ccc(-n2nnc(-c3ccccc3NC(=O)c3ccc([N+](=O)[O-])cc3)n2)cc1`, the solubility is reported as greater than 10 mM.
With `COc1ccc(C(=O)Nc2ccccc2-c2nnn(-c3ccc(C(F)(F)F)cc3)n2)cc1` the solubility was greater than 10 mM.
Molecule `COc1cccc(-n2nnc(-c3ccccc3NC(=O)c3ccc([N+](=O)[O-])cc3)n2)c1` has a solubility greater than 10 mM.

Biological target: T1, Broad substrate specificity ATP-binding cassette transporter ABCG2
Experiment: Inhibition of human BCRP expressed in MDCK2 cells assessed as reversal of multidrug resistance by measuring increase in SN-38-induced cytotoxicity at 3 uM after 72 hrs by MTT assay
Format: cell-based
Conditions: mdck-ii
Summary of the method: (§1)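 MDCK II BCRP cells are seeded at 3000/well and allowed to attach for 6 h at 37 °C, 5% CO2. They are then exposed to SN-38 (up to 100 μM) alone or together with 3 μM or 5 μM modulator for 72 h. MDCK II wild-type cells given SN-38 serve as the comparison. MTT is added for 1 h, formazan is dissolved in DMSO, and absorbance is read at 570 nm with 690 nm background.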
With `COc1ccc(C(=O)Nc2ccccc2-c2nnn(-c3ccc(C(F)(F)F)cc3)n2)cc1` the “inhibition (INH)” value was “Active”.

Tested on: not listed separately
Experiment: Intrinsic cytotoxicity against BCRP expressing MDCK2 cells assessed as reduction in cell viability after 72 hrs by MTT assay
Format: ADME, cell-based, Canis lupus familiaris, MDCK-II
Conditions: dog
Summary of the method: (§2)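 Cells are seeded at 3000/well and allowed to attach for 6 h at 37 °C, 5% CO2. They are then exposed to compound in medium, up to 100 μM final (DMSO ≤1.0%), for 72 h. Controls are medium alone (negative) and 10% DMSO (positive). MTT is added for 1 h, formazan is dissolved in DMSO, and absorbance is read at 570 nm minus 690 nm. Viability is expressed as % of the negative control, and GI50 comes from a variable-slope sigmoidal fit. n = 3, each in quadruplicate.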
`CCCc1ccc(-n2nnc(-c3ccccc3NC(=O)c3ccc(OC)cc3)n2)cc1` gave a GI50 at 72 h of 61800 nM.
For `COc1ccc(C(=O)Nc2ccccc2-c2nnn(-c3ccc(C(F)(F)F)cc3)n2)cc1`, the GI50 at 72 h was 40200 nM.

Biological target: ABCB1 (P-gp) (Homo sapiens, UniProt P08183)
Sequence (P08183 whole entry): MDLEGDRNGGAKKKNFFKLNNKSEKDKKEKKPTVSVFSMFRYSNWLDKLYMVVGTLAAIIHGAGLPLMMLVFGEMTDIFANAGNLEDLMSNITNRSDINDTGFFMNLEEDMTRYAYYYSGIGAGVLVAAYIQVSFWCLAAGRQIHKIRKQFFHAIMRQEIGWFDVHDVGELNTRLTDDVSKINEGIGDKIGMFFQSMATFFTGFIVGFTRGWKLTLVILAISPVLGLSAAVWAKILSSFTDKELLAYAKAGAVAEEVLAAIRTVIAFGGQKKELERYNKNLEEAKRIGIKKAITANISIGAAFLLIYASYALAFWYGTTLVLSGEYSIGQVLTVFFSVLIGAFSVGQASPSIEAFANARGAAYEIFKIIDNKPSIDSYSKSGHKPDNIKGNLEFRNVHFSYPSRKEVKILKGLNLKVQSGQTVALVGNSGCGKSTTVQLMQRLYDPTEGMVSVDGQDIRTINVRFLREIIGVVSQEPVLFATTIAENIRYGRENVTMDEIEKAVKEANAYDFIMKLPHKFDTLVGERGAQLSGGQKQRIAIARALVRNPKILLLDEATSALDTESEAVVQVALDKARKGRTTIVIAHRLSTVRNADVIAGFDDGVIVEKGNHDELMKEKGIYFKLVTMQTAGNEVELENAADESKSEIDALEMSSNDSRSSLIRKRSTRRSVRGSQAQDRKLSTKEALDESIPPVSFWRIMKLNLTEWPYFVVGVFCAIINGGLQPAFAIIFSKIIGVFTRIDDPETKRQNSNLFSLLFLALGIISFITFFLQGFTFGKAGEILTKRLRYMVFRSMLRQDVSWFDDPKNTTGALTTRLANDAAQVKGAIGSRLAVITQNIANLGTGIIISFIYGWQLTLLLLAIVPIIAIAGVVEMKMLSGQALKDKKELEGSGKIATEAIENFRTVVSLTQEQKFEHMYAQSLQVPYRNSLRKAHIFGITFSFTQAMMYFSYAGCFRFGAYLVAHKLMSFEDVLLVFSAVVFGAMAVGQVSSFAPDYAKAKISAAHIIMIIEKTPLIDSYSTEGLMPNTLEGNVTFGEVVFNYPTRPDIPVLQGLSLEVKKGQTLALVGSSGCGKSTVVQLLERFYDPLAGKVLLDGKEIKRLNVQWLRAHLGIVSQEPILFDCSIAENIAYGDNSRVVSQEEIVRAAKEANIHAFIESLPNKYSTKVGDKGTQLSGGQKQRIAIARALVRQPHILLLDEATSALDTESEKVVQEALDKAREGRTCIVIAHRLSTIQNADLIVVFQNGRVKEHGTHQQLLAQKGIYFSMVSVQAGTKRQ
Experiment: Inhibition of ABCB1 in human A2780adr cells at 10 uM pre-incubated for 30 mins followed by calcein AM addition and further incubated for 60 mins by calcein AM assay
Format: cell-based, A2780 ADR
Conditions: probe calcein AM
With `CCCc1ccc(-n2nnc(-c3ccccc3NC(=O)c3ccc(OC)cc3)n2)cc1` the inhibition at 1 h, 10 µM was less than 25%.
Molecule `COc1ccc(-n2nnc(-c3ccccc3NC(=O)c3ccc(C(F)(F)F)cc3)n2)cc1` has an inhibition at 1 h, 10 µM of less than 25%.
`COc1ccc(-n2nnc(-c3ccccc3NC(=O)c3ccc([N+](=O)[O-])cc3)n2)cc1` gave an inhibition at 1 h, 10 µM of less than 25%.
Molecule `COc1ccc(C(=O)Nc2ccccc2-c2nnn(-c3ccc(C(F)(F)F)cc3)n2)cc1` has an inhibition at 1 h, 10 µM of less than 25%.
`COc1cccc(-n2nnc(-c3ccccc3NC(=O)c3ccc([N+](=O)[O-])cc3)n2)c1` showed an inhibition at 1 h, 10 µM of less than 25%.

Biological target: T1, Broad substrate specificity ATP-binding cassette transporter ABCG2
Experiment: Inhibition of human BCRP expressed in MDCK2 cells assessed as reversal of multidrug resistance by measuring increase in SN-38-induced cytotoxicity at 5 uM after 72 hrs by MTT assay
Format: cell-based
Conditions: mdck-ii
Summary of the method: as §1
With `COc1ccc(C(=O)Nc2ccccc2-c2nnn(-c3ccc(C(F)(F)F)cc3)n2)cc1` the “inhibition (INH)” value was “Active”.

Biological target: Multidrug resistance-associated protein 1 (Homo sapiens, UniProt P33527)
Sequence (P33527 whole entry): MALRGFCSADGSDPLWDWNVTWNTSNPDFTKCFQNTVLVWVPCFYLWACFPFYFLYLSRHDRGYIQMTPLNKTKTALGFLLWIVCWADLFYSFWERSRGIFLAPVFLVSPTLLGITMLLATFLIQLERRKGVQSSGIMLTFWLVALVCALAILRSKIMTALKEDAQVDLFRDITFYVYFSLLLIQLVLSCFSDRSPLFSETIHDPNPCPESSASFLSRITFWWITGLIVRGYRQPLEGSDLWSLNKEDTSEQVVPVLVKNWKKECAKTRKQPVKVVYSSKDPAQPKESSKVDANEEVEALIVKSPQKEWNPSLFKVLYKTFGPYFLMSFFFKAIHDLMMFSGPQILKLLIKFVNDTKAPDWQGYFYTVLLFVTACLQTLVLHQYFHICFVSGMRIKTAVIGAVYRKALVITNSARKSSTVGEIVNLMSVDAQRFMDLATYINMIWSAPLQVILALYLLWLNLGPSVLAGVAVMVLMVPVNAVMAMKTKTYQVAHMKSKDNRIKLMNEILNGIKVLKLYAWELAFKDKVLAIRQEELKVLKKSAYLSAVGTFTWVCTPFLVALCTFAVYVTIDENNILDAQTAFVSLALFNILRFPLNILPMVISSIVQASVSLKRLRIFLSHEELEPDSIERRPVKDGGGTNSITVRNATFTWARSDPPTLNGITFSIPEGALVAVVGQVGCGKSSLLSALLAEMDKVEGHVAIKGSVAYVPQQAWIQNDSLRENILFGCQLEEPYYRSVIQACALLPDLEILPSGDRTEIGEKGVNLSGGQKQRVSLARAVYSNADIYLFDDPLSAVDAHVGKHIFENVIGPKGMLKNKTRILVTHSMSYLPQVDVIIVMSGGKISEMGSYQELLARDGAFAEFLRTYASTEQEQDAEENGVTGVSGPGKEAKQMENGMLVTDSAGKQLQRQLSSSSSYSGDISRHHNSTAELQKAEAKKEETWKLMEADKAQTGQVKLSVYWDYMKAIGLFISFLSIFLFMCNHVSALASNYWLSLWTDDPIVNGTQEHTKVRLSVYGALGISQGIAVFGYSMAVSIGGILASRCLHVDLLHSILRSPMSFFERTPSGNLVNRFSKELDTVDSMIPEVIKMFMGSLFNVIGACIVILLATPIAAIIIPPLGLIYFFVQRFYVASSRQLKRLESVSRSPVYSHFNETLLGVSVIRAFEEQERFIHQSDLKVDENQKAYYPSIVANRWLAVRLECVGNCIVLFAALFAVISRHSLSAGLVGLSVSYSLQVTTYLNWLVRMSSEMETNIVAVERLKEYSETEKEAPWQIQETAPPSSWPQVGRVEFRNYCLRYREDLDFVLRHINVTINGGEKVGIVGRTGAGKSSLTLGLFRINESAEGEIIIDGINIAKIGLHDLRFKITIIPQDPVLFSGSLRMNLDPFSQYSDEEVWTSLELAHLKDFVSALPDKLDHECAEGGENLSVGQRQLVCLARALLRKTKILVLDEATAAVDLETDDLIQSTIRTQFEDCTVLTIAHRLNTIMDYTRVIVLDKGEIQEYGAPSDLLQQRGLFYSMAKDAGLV
Experiment: Inhibition of MRP1 in human H69AR cells at 10 uM pre-incubated for 30 mins followed by calcein AM addition and further incubated for 60 mins by calcein AM assay
Conditions: 1 h
For `CCCc1ccc(-n2nnc(-c3ccccc3NC(=O)c3ccc(OC)cc3)n2)cc1`, the “inhibition (INH)” value was “Not Active”.
For `COc1ccc(-n2nnc(-c3ccccc3NC(=O)c3ccc(C(F)(F)F)cc3)n2)cc1`, the “inhibition (INH)” value was “Not Active”.
For `COc1ccc(-n2nnc(-c3ccccc3NC(=O)c3ccc([N+](=O)[O-])cc3)n2)cc1`, the “inhibition (INH)” value was “Not Active”.
For `COc1ccc(C(=O)Nc2ccccc2-c2nnn(-c3ccc(C(F)(F)F)cc3)n2)cc1`, the “inhibition (INH)” value was “Not Active”.
For `COc1cccc(-n2nnc(-c3ccccc3NC(=O)c3ccc([N+](=O)[O-])cc3)n2)c1`, the “inhibition (INH)” value was “Not Active”.

Biological target: T2, BCRP (ABCG2) (Homo sapiens, UniProt Q9UNQ0)
T2 sequence (Q9UNQ0 whole entry): T1 sequence (Q9UNQ0 whole entry)
Experiment: Inhibition of GFP-tagged human BCRP expressed in MDCK2 cells pre-incubated for 30 mins followed by Hoechst 33342 addition and further incubated for 120 mins by Hoechst 33342 accumulation assay relative to XR9577
Format: cell-based, MDCK-II
Conditions: MDCK2 cells expressing GFP-tagged human BCRP, probe Hoechst 33342, read-out: Imax
For `CCCc1ccc(-n2nnc(-c3ccccc3NC(=O)c3ccc(OC)cc3)n2)cc1`, the Emax at 2 h was 88%.
With `COc1ccc(-n2nnc(-c3ccccc3NC(=O)c3ccc(C(F)(F)F)cc3)n2)cc1` the Emax at 2 h was 93%.
`COc1ccc(-n2nnc(-c3ccccc3NC(=O)c3ccc([N+](=O)[O-])cc3)n2)cc1` gave an Emax at 2 h of 61%.
With `COc1ccc(C(=O)Nc2ccccc2-c2nnn(-c3ccc(C(F)(F)F)cc3)n2)cc1` the Emax at 2 h was 102%.
For `COc1cccc(-n2nnc(-c3ccccc3NC(=O)c3ccc([N+](=O)[O-])cc3)n2)c1`, the Emax at 2 h was 58%.

Tested on: not listed separately
Experiment: Intrinsic cytotoxicity against wild type MDCK2 cells assessed as reduction in cell viability after 72 hrs by MTT assay
Format: cell-based, Canis lupus familiaris, MDCK-II
Conditions: dog
Summary of the method: as §2
`CCCc1ccc(-n2nnc(-c3ccccc3NC(=O)c3ccc(OC)cc3)n2)cc1` showed a GI50 at 72 h of 63200 nM.
`COc1ccc(C(=O)Nc2ccccc2-c2nnn(-c3ccc(C(F)(F)F)cc3)n2)cc1` gave a GI50 at 72 h of 34400 nM.

Biological target: T2, BCRP (ABCG2)
Experiment: Potency index, ratio of IC50 for Ko143 to IC50 for compound against GFP-tagged human BCRP expressed in MDCK2 cells by Hoechst 33342 accumulation assay
Format: cell-based
Conditions: MDCK2 cells expressing GFP-tagged human BCRP, probe Hoechst 33342, read-out: Ratio IC50
In the case of `CCCc1ccc(-n2nnc(-c3ccccc3NC(=O)c3ccc(OC)cc3)n2)cc1`, the selectivity ratio is reported as 2.
Molecule `COc1ccc(C(=O)Nc2ccccc2-c2nnn(-c3ccc(C(F)(F)F)cc3)n2)cc1` has a selectivity ratio of 2.

Tested on: not listed separately
Experiment: Ratio of GI50 for wild type MDCK2 cells by MTT assay to IC50 for GFP-tagged human BCRP expressed in MDCK2 cells by Hoechst 33342 accumulation assay
Design: species or system MDCK-II
Conditions: not given
Summary of the method: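 Ratio of two values. […] Read at 570/690 nm as % of medium control; n = 3, each in quadruplicate. IC50 came from Hoechst 33342 accumulation in MDCK II BCRP-GFP cells: 2 h at 37 °C, steady-state fluorescence, four-parameter fit.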
With `CCCc1ccc(-n2nnc(-c3ccccc3NC(=O)c3ccc(OC)cc3)n2)cc1` the Ratio was 1000.
Molecule `COc1ccc(C(=O)Nc2ccccc2-c2nnn(-c3ccc(C(F)(F)F)cc3)n2)cc1` has a Ratio of 500.
